Reference: ChEMBL document CHEMBL1921800, “Molecular modeling: a search for a calpain inhibitor as a new treatment for cataractogenesis” (J Med Chem, 2011)
Residues, ends and D or L forms follow the SMILES beside them. *: point of attachment. Tos = Cc1ccc(S(=O)(=O)*)cc1; Ms = CS(=O)(=O)*

Columns and labels:
[1] = biological target: T1, Calpain-1 catalytic subunit (Rattus norvegicus, UniProt P97571); test: Inhibition of rat CAPN1 using BODIPY-labeled casein substrate by fluorometric analysis
T1 sequence (P97571 whole entry): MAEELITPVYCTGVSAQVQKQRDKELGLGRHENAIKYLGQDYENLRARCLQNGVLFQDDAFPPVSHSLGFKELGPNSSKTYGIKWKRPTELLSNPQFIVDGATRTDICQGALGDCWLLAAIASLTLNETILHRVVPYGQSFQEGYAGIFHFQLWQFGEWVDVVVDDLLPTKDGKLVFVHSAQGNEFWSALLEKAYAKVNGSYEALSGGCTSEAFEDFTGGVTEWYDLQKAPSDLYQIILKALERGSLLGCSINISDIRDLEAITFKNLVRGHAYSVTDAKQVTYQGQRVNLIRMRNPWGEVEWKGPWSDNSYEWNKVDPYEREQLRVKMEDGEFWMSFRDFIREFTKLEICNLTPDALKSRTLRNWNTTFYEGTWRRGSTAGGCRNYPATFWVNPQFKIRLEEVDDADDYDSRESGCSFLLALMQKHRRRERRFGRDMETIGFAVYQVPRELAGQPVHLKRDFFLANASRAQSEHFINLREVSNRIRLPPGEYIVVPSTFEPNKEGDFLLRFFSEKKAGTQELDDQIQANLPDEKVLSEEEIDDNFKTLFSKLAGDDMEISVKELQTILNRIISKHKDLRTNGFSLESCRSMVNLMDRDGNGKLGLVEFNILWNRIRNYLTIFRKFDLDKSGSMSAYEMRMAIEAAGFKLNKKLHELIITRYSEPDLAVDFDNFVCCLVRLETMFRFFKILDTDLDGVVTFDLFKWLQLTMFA

[2] = Inhibition of ovine CAPN1 using BODIPY-labeled casein substrate by fluorometric analysis; set-up: species or system Ovis aries
Procedure, shortened: (§1)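 Quenched fluorogenic substrate: casein labelled with BODIPY (4,4-difluoro-5,7-dimethyl-4-bora-3a,4a-diaza-s-indacene-3-propionic acid). Proteolysis relieves the quenching, and the resulting rise in fluorescence is the read-out. IC50 was determined with an established protocol at the Lincoln University laboratory.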

[3] = Inhibition of ovine CAPN2 using BODIPY-labeled casein substrate by fluorometric analysis; set-up: species or system Ovis aries; procedure, shortened: as §1
[4] = biological target: T2, Calpain-2 catalytic subunit (Homo sapiens, UniProt P17655); test: Inhibition of CAPN2 using BODIPY-labeled casein substrate by fluorometric analysis; procedure, shortened: as §1
T2 sequence (P17655 whole entry): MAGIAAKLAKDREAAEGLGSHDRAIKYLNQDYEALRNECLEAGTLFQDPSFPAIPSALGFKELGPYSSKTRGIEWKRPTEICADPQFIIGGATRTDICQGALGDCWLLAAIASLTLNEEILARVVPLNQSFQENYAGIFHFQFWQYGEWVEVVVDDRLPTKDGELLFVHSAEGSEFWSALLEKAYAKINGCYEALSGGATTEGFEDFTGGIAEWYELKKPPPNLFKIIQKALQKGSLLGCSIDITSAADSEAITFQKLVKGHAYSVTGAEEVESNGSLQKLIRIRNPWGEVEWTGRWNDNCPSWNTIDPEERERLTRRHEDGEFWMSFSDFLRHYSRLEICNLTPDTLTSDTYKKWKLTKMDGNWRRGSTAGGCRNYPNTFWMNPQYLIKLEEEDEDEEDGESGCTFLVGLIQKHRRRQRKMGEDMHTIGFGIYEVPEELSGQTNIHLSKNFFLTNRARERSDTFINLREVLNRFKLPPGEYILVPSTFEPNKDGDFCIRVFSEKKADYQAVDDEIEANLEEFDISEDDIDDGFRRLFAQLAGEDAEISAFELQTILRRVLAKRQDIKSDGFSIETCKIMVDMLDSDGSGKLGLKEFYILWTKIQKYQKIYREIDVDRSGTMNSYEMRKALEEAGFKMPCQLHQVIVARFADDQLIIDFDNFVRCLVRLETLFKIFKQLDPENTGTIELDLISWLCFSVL

Compound | IC50 [1] [µM] | IC50 [2] [µM] | IC50 [3] [µM] | further results
CC(C)C[C@@H](C=O)NC(=O)[C@@H](NC(=O)c1ccc[nH]1)C(C)C |  | 0.65 | 0.315 | 
CC(C)C[C@@H](C=O)NC(=O)[C@@H](NC(=O)c1ccc(C=O)s1)C(C)C |  | 0.44 | 0.085 | 
CC(C)C[C@@H](C=O)NC(=O)[C@@H](NC(=O)c1ccc(C=O)o1)C(C)C |  | 0.96 | 0.1 | 
CC(C)[C@H](NS(=O)(=O)c1ccc(F)cc1)C(=O)N[C@@H](C)C=O | 0.63 |  |  | 
CC(C)C[C@@H](C=O)NC(=O)[C@@H](NS(=O)(=O)c1ccc(F)cc1)C(C)C |  | 0.13 | 0.08 | 
Cc1ccc(C(=O)N[C@H](C(=O)N[C@H](C=O)CC(C)C)C(C)C)[nH]1 |  | 0.34 | 0.11 | 
CC(C)C[C@@H]1NC(=O)[C@@H](NC(=O)OCc2ccccc2)Cc2ccc(cc2)OCCC[C@@H](C=O)NC1=O |  |  |  | IC50 [4]: 0.85 µM
Cc1ccc(S(=O)(=O)N[C@H](C(=O)N[C@H](C=O)CC(C)C)C(C)C)cc1 (Tos-Val-Leu-aldehyde) | 0.028 |  |  | 
CC(C)C[C@@H](C=O)NC(=O)[C@@H](NC(=O)c1ccco1)C(C)C |  | 0.79 | 0.135 | 
CC(C)[C@@H]1NC(=O)[C@@H](NC(=O)OCc2ccccc2)Cc2ccc(cc2)OCCCC[C@@H](C=O)NC1=O |  |  |  | IC50 [4]: 0.085 µM
CC(C)C[C@@H]1NC(=O)[C@@H](NC(=O)OCc2ccccc2)Cc2ccc(cc2)OCCCCSC[C@@H](C=O)NC1=O |  |  |  | IC50 [4]: 1.01 µM
CC(C)C[C@@H](C=O)NC(=O)[C@@H](NC(=O)c1cccs1)C(C)C |  | 0.68 | 0.1 | 
CC(C)C[C@@H](C=O)NC(=O)[C@@H](NC(=O)c1cc(C=O)c[nH]1)C(C)C |  | 0.53 | 0.1 | 
CC(C)C[C@@H]1NC(=O)[C@@H](NC(=O)OCc2ccccc2)Cc2ccc(cc2)OCCCCSC[C@@H](CO)NC1=O |  |  |  | IC50 [4]: 28 µM
CC(C)C[C@@H](C=O)NC(=O)[C@@H](NS(C)(=O)=O)C(C)C (Ms-Val-Leu-aldehyde) | 0.83 |  |  | 
CC(C)C[C@@H](C=O)NC(=O)[C@@H](NC(=O)c1ccc(C=O)[nH]1)C(C)C |  | 0.29 | 0.025 | 
CC(C)C[C@@H]1NC(=O)[C@@H](NC(=O)OCc2ccccc2)Cc2ccc(cc2)OCCC[C@@H](CO)NC1=O |  |  |  | IC50 [4]: 31 µM
CC(C)C[C@@H](C=O)NC(=O)[C@@H](NC(=O)c1ccc(C=O)n1C)C(C)C |  | 0.15 | 0.15 | 
COC(=O)c1ccc(C(=O)N[C@H](C(=O)N[C@H](C=O)CC(C)C)C(C)C)[nH]1 |  | 0.29 | 0.14 | 
Cc1ccc(S(=O)(=O)N[C@H](C(=O)N[C@H](C=O)Cc2ccccc2)C(C)C)cc1 (Tos-Val-Phe-aldehyde) | 0.018 |  |  | 
CC(C)[C@H](NS(=O)(=O)c1ccc(F)cc1)C(=O)N[C@H](C=O)Cc1ccccc1 | 0.027 |  |  | 

Further lines, with some results ahead:

IC50 [1] [µM] | IC50 [2] [µM] | IC50 [3] [µM] | Compound | further results
21 |  |  | CC(C)C[C@@H](C=O)NC(=O)[C@H](C(C)C)N(C)S(=O)(=O)c1ccc(F)cc1 | 
0.01 |  |  | CC(C)C[C@@H](C=O)NC(=O)[C@@H](NS(=O)(=O)c1ccc2ccccc2c1)C(C)C | 
0.014 |  |  | CC(C)[C@H](NS(=O)(=O)c1ccc2ccccc2c1)C(=O)N[C@H](C=O)Cc1ccccc1 | 
0.013 |  |  | CC(C)[C@H](NS(=O)(=O)c1ccc(Cl)cc1)C(=O)N[C@H](C=O)Cc1c[nH]c2ccccc12 | 
0.13 |  |  | CCC[C@H](NS(=O)(=O)c1ccc(F)cc1)C(=O)N[C@H](C=O)CC(C)C | 
0.014 |  |  | CC(C)[C@H](NS(=O)(=O)c1ccc(Cl)cc1)C(=O)N[C@H](C=O)Cc1ccccc1 | 
0.26 |  |  | CCCC[C@H](NS(=O)(=O)c1ccc(F)cc1)C(=O)N[C@H](C=O)CC(C)C | 
0.031 |  |  | CC(C)C[C@@H](C=O)NC(=O)[C@@H](NS(=O)(=O)c1ccc(Cl)cc1)C(C)C | 
0.023 |  |  | CC(C)[C@H](NS(=O)(=O)c1ccc(F)cc1)C(=O)N[C@H](C=O)Cc1c[nH]c2ccccc12 | 
